Here are results for 13 compounds from PubChem BioAssay.

Assay [1] can be described thus: inhibitors of TNFa-induced NFkB p65 translocation, primary screen, imaging, HUVEC, MLSMR starter and 10KST1 sets (AID 438;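 active = inhibition above 20% together with a positive visual image hit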;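 note: compound added about 3h40 before a 20 min TNFalpha stimulation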;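 for inhibition: signal is the nuclear over cytoplasmic p65 intensity ratio per well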). The note with it: HUVEC TNFa-induced p65 nuclear translocation; cell count: measured here: nuclei count (cytotoxicity indicator), at 2.08 µM; inhibition: at 2 µM, stronger effect = higher value, 0% TNFa-plus-vehicle, 100% no-TNFa wells.
Assay [2] can be described thus: endothelial E-selectin expression blockers – imaging, HUVEC, immunofluorescence, MLSMR starter and 10KST1 sets, primary screen (AID 487;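 active = visually confirmed hit in the image check and inhibition above 20%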;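 for inhibition: signal is fraction of cell area covered by stained E-selectin grains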;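 for nuclei count: 100% = median nuclei count of all wells on the same plate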). The note with it: HUVEC TNFalpha-induced E-selectin immunofluorescence imaging, at 2 µM; inhibition: stronger effect = higher value; nuclei count: measured here: cell number, toxicity.
Assay [3] can be described thus: Primary imaging screen for DUSP6 inhibitors that restore phospho-Erk in transfected HeLa cells, chemical complementation (AID 609;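 active = compounds giving at least 50% inhibition in the cell-based MKP-3 phosphatase rescue imaging test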;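 for inhibition: phospho-Erk level distribution per well compared with pooled transfected vehicle control wells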). The conditions noted are these: HeLa MKP-3 transfected, phospho-Erk imaging KS statistic, at 10 µM, cells stimulated with TPA for 15 min.
In assay [4] the target is Dual specificity protein phosphatase 6 (Homo sapiens) (UniProt Q16828). The description is as above. The note with it: HeLa MKP-3 transfected, phospho-Erk imaging KS statistic; at 10 µM; stronger effect = higher value; cells stimulated with TPA for 15 min.
Assay [5] deals with Voltage-gated potassium channel subunit beta-2 (Rattus norvegicus) (UniProt P62483). Description: inhibitors of rat Kvbeta2 reductase activity – biochemical, NADPH fluorescence, primary screen (AID 622;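 active = fluorescence slope higher than the sample average by over 3 SD, cut at about -0.22 in these data, passing the limit was not always enough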;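 note: slope of raw intensity against log time taken from 70 to 1610 s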). The conditions noted are these: recombinant KvBeta, 4-cyanobenzaldehyde reduction, at 10 µM, stronger effect = higher value.
Assay [6] has the same target. Description: enhancers of rat Kvbeta2 NADPH turnover – biochemical, NADPH fluorescence, primary screen (AID 623;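 active = NADPH fluorescence slope more negative than the mean of all samples by about 3 SD, 99.7% confidence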;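 note: fluorescence intensity change per second fitted from 20 to 320 s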). The note with it: Recombinant KvBeta, NADPH fluorescence decrease slope, 10 min; at 10 µM; stronger effect = lower value.
The target in assay [7] is Muscarinic acetylcholine receptor M4 (Homo sapiens) (UniProt P08173). Description: M4-linked GIRK flux change, two-sided – cell-based, HEK293 M4/GIRK, thallium flux, BTC-AM, M4 allosteric agonist project, primary screen (AID 625;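 active = fluorescence slope after compound addition differing from the mean of all tested samples at 99.7% confidence, mostly higher but some lower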;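 note: thallium influx through GIRK channels coupled to M4 in HEK293 cells with BTC-AM dye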). The conditions noted are these: at 10 µM, actives lie on both sides. An outline of the steps: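 Material: M4/GIRK1/GIRK2 stable HEK293 cell line. Medium: pH 7.3 thallium assay buffer. Dosing: single compound concentration, 10 µM final. Schedule: 1 h dye loading, 2 min kinetic read. Measured by: kinetic fluorescence with BTC-AM dye. Read-out: post-addition slope, 15–24 s, of baseline-normalized fluorescence. Benchmarks: carbachol and DMSO controls.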

Assay [8] is described as follows: inhibitors of larval lipid processing in zebrafish, primary screen, whole organism, PED6 fluorescence, gall bladder and intestine (AID 686;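 active = a full or partial loss of lipid-probe fluorescence in the fish gall bladder, intestine or both, judged by eye; inactive = no fluorescence loss, or compound toxic to the fish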;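 note: larvae 5 to 7 days old with five fish per well; signal comes from phospholipase A2 cleavage of quenched PED6 carried via bile; overnight exposure to compound and PED6 before scoring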). The conditions noted are these: Zebrafish larvae PED6 lipid processing, fluorescence scoring; screened at 20 µM (by protocol). The gist of the method:
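System: live zebrafish larvae aged 5-7 days, whole organism; measure: graded gall bladder and intestinal fluorescence inhibition per well; incubation: overnight exposure; reagent: ingested quenched lipid PED6 at 100 nM; signal: By-eye fluorescence microscopy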

A short description of assay [9]: loss of swimming-algae plug formation – whole organism, Chlamydomonas reinhardtii, WT vs cilia-less mutant, absorbance, 96-well, primary screen (AID 463189).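 Note: 0% = wild type cc124 cells in DMSO and 100% = ciliumless bld1 mutant cells.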 The conditions noted are these: Chlamydomonas reinhardtii gravitaxis, OD600 absorbance, 2 days; at 10 µM; stronger effect = higher value.
Where [10] appears, read: measured here: cell density z-score.
Setting [11] is: measured here: nuclear c-Myc green intensity z-score.
The mark [12] stands for this setting: measured here: nuclear pErk red intensity z-score, stronger effect = higher value.

The source made the active and inactive calls.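 Rule for the calls, unless noted: active = inhibition at or above 50% relative to wild type and mutant plate controls; inactive = inhibition below 50%.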

Sequence of Dual specificity protein phosphatase 6 (Homo sapiens) (Q16828 whole entry, looked up): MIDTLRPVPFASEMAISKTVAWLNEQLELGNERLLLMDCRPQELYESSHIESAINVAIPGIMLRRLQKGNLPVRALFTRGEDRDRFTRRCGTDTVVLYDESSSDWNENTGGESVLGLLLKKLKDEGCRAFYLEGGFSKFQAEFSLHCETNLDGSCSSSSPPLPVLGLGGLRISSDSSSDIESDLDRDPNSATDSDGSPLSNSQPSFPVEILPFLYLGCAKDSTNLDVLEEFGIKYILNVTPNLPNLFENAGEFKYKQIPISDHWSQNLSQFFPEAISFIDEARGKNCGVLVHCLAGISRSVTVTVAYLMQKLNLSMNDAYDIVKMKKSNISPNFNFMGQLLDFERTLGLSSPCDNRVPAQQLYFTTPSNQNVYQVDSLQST
Sequence of Muscarinic acetylcholine receptor M4 (Homo sapiens) (P08173 whole entry, looked up): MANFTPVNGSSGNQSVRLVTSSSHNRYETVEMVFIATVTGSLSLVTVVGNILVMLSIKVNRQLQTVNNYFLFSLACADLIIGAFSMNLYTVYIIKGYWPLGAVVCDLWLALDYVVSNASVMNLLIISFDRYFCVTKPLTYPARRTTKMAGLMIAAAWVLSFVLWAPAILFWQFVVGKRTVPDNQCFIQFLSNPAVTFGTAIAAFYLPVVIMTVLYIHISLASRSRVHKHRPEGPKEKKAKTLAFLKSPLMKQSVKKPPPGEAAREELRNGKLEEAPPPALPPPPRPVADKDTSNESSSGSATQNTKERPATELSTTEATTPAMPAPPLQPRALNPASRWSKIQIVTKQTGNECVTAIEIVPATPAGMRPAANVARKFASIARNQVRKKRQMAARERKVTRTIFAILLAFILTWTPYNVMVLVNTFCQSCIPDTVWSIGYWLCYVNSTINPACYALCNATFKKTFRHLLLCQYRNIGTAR
Sequence of Voltage-gated potassium channel subunit beta-2 (Rattus norvegicus) (P62483 whole entry, looked up): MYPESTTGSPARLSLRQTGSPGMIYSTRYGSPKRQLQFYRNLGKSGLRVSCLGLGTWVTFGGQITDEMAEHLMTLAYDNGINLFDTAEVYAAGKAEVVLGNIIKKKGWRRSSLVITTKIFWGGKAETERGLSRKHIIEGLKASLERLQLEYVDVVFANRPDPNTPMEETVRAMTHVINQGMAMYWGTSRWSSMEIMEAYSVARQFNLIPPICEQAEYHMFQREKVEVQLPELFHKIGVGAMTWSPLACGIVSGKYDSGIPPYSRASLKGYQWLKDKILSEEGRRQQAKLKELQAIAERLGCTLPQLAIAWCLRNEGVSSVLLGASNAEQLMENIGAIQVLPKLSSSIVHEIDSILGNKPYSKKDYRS

For `CC1(C)Cc2c(C#N)c(SCC(=O)c3ccccc3)nc(N3CCOCC3)c2CS1`, the cell count in assay [1] came to 567. The inhibition (commonly the change of the read-out against control, counted positive when it falls) was -9.1% (inactive) in [1], -119% (inactive) in [2], 5.42% (inactive) in assay [4] and 34.2% (inactive) in assay [9]. Moreover, the nuclei count in assay [2] was 93.2%. The values for the z-score in assay [3] (setting [10]), in assay [3] (setting [11]) and in assay [3] (setting [12]) were 0.0433, -1.53 and 0.585, respectively. The fluorescence slope was -0.491 (inactive) in assay [5] and 0.00928 (inactive) in assay [7]. In addition, in assay [6], the NADPH fluorescence slope is 1.6e-05 (inactive). Also, in assay [8], the compound was called inactive.

As for `Cn1ncc(N=Cc2c(O)ccc3ccccc23)c1C(=O)N1CCOCC1`, the cell count in assay [1] was determined as 713. In addition, the inhibition in assay [1] was -2.5% (inactive); in assay [2] it was -43.6% (inactive); in [4], 3.97% (inactive); in assay [9], 11.5% (inactive). The compound also registered a nuclei count in assay [2] of 175%. The z-score in assay [3] (setting [10]) came out at 0.977; in assay [3] (setting [11]) it was 0.19; in [3] (setting [12]), 0.26. Moreover, the figures for the fluorescence slope in [5] and in assay [7] were -0.482 (inactive) and 0.00513 (inactive), respectively. The NADPH fluorescence slope in [6] is -9.8e-05 (inactive). Besides, the outcome in assay [8] was inactive.

Regarding `COc1ccc(CNc2oc(COc3ccc(Cl)cc3)nc2C#N)cc1`, the cell count in [1] was 484. The inhibition was 5.8% (inactive) in [1], -33.3% (inactive) in assay [2], -5.62% (inactive) in assay [4] and 2.55% (inactive) in assay [9]. This compound returned a nuclei count in assay [2] of 164%. The z-score in assay [3] (setting [10]) was determined as 0.0253; in assay [3] (setting [11]), 0.364; in [3] (setting [12]), 0.0628. Also, the fluorescence slope is -0.474 (inactive) in assay [5] and 0.00987 (inactive) in [7]. The NADPH fluorescence slope in assay [6] is -3.7e-05 (inactive). For the same compound, in assay [8], the compound was called inactive.

With `CN1CCN(c2c3c(c(C#N)c4nc5ccccc5n24)CCCC3)CC1`, the cell count in [1] was found to be 514. Moreover, the inhibition in assay [1] was 0.8% (inactive); in [2], -60.7% (inactive); in assay [4] it was 5.95% (inactive); in assay [9], -10.8% (inactive). This compound also returned a nuclei count in assay [2] of 130%. Also, the z-score in assay [3] (setting [10]) is 1.3; in [3] (setting [11]), -0.661; in assay [3] (setting [12]) it was -1.13. Further, the fluorescence slope was -0.35 (inactive) in [5] and 0.00748 (inactive) in [7]. For the same compound, the NADPH fluorescence slope in assay [6] was -3.3e-05 (inactive). Further, the call in assay [8] was inactive.

Turning to `COC(=O)COc1ccc(Oc2nc(SC)nc(N(C)C)n2)nn1`, the cell count in assay [1] was 345. Also, the inhibition in assay [1] was -16.3% (inactive); in assay [2], -54.5% (inactive); in [4], -3.95% (inactive); in assay [9], -8.33% (inactive). The same compound showed a nuclei count in assay [2] of 109%. Also, the z-score in assay [3] (setting [10]) is -0.468; in [3] (setting [11]), -0.441; in [3] (setting [12]) it was -0.861. The figures for the fluorescence slope in assay [5] and in [7] were -0.461 (inactive) and 0.00594 (inactive), respectively. Further, in [6], the NADPH fluorescence slope was -8.1e-05 (inactive). For the same compound, the result in assay [8] was inactive.

With `Cc1ccc(S(=O)(=O)NC(=O)Nc2ncc3c(n2)CC(c2ccco2)CC3=O)cc1` (centres undefined), the cell count in assay [1] came out at 662. Also, the inhibition in assay [1] was -3.8% (inactive); in [2] it was 45.8% (inactive); in [4] it was 22.1% (inactive); in [9] it was -13.7% (inactive). The nuclei count in [2] is 89.6%. The z-score was 1.23 in [3] (setting [10]), -1.12 in assay [3] (setting [11]) and -0.985 in [3] (setting [12]). In addition, the fluorescence slope is -0.51 (inactive) in assay [5] and 0.00507 (inactive) in assay [7]. In addition, in assay [6], the NADPH fluorescence slope was -2.8e-05 (inactive). Besides, the outcome in assay [8] was inactive.

Turning to `CC(C)Cc1nc(N2CCOCC2)c(C#N)c2c1COC(C)(C)C2`, the cell count in assay [1] came to 584. The inhibition in assay [1] was -7% (inactive); in [2], -84.6% (inactive); in assay [4], -2.09% (inactive); in assay [9] it was 3.97% (inactive). Further, the nuclei count in assay [2] worked out at 146%. Further, the z-score is -0.646 in assay [3] (setting [10]), 0.861 in assay [3] (setting [11]) and 0.329 in assay [3] (setting [12]). The fluorescence slope in [5] was -0.405 (inactive); in assay [7], 0.00418 (inactive). For the same compound, the NADPH fluorescence slope in assay [6] is -3.3e-05 (inactive). In addition, in [8], the outcome was inactive.

Regarding `c1nc(NC2CCCCC2)c2[nH]cnc2n1`, the cell count in assay [1] was 743. The inhibition in assay [1] was -1.9% (inactive); in [2], -76.5% (inactive); in [4] it was 9.91% (inactive); in assay [9], 3.23% (inactive). This compound had a nuclei count in assay [2] of 168%. Also, the z-score in assay [3] (setting [10]) was -1.06; in assay [3] (setting [11]), 0.0486; in assay [3] (setting [12]), -0.156. In addition, the fluorescence slope was -0.483 (inactive) in [5] and 0.00575 (inactive) in [7]. Further, the NADPH fluorescence slope in assay [6] was -6.4e-05 (inactive). Besides, the result in [8] was inactive.

`C=CCOc1ccc(C2/C(=C(\O)c3ccc(F)cc3)C(=O)C(=O)N2CCCN(C)C)cc1` (centres undefined): in [1], the cell count is 672. For the same compound, the inhibition is -13.7% (inactive) in assay [1], -142% (inactive) in [2], 4.25% (inactive) in assay [4] and 14.7% (inactive) in assay [9]. Further, the nuclei count in assay [2] was found to be 172%. The z-score in assay [3] (setting [10]) is 1.58; in assay [3] (setting [11]) it was 1.06; in [3] (setting [12]), -0.378. Besides, the values for the fluorescence slope in assay [5] and in assay [7] were -0.451 (inactive) and 0.00492 (inactive), respectively. For the same compound, in assay [6], the NADPH fluorescence slope is -4.3e-05 (inactive). The result in [8] was inactive.

For the compound `CCOC(=O)Cn1nc(C)c2ccccc2c1=O`, the cell count in assay [1] turned out to be 579. Further, the inhibition in [1] is -1.2% (inactive); in assay [2] it was -43.5% (inactive); in assay [4] it was 7.21% (inactive); in assay [9] it was -2.22% (inactive). The nuclei count in assay [2] was found to be 154%. For the same compound, the z-score was 1.29 in [3] (setting [10]), -0.0748 in assay [3] (setting [11]) and 0.243 in assay [3] (setting [12]). The figures for the fluorescence slope in [5] and in assay [7] were -0.515 (inactive) and 0.00507 (inactive), respectively. Further, the NADPH fluorescence slope in [6] was -0.000104 (inactive). Moreover, the outcome in [8] was inactive.

Regarding `CN1CC2(C)CN(C(c3ccccc3)c3ccccc3)CC(C)(C1)C2O` (centres undefined), the cell count in assay [1] was found to be 529. For the same compound, the inhibition in assay [1] was -8.9% (inactive); in assay [2], -136% (inactive); in [4], 3.42% (inactive); in assay [9], -0.999% (inactive). The nuclei count in [2] stood at 154%. Further, the z-score was 1.6 in [3] (setting [10]), -0.0767 in assay [3] (setting [11]) and -1.37 in [3] (setting [12]). The fluorescence slope in assay [5] was -0.479 (inactive); in assay [7] it was 0.00415 (inactive). Also, the NADPH fluorescence slope in assay [6] is -8.8e-05 (inactive). In assay [8], the compound was classed as inactive.

Regarding `O=c1cc(O)nc2n1CCCS2`, the cell count in [1] was 698. Besides, the inhibition in assay [1] was 0.1% (inactive); in [2], 56.2% (inactive); in assay [4], -9.53% (inactive); in [9], 0.661% (inactive). The same compound displayed a nuclei count in assay [2] of 144%. The z-score came to 1.6 in assay [3] (setting [10]), 0.755 in [3] (setting [11]) and 0.757 in [3] (setting [12]). Moreover, the fluorescence slope is -0.418 (inactive) in [5] and 0.00444 (inactive) in assay [7]. Moreover, the NADPH fluorescence slope in assay [6] is -5.5e-05 (inactive). Further, the call in assay [8] was inactive.

`CCOC(=O)Cc1[nH]nc2c1C(c1cc(OC)ccc1OC)C(C#N)=C(N)O2` (centres undefined): in [1], the cell count worked out at 591. Moreover, the inhibition was -5.3% (inactive) in [1], -13.2% (inactive) in [2], 21% (inactive) in [4] and -4.63% (inactive) in [9]. The nuclei count in assay [2] worked out at 140%. Besides, the figures for the z-score in [3] (setting [10]), in assay [3] (setting [11]) and in [3] (setting [12]) were 1.07, 1.02 and 0.992, respectively. The results for the fluorescence slope in [5] and in assay [7] were -0.503 (inactive) and 0.00642 (inactive), respectively. In assay [6], the NADPH fluorescence slope is -5.8e-05 (inactive). Moreover, in [8], the compound was called inactive.
